Laboratory results: ChEMBL document CHEMBL1133940, “A novel class of inhibitors for steroid 5alpha-reductase: synthesis and evaluation of umbelliferone derivatives” (Bioorg Med Chem Lett, 2001)
Several values for one entry are separate records, joined by “and”; a condition that tells them apart may be missing. Equal values may be shown once.

Molecular target: T1, 3-oxo-5-alpha-steroid 4-dehydrogenase 1 (Homo sapiens, UniProt P18405)
T1 sequence (P18405 whole entry): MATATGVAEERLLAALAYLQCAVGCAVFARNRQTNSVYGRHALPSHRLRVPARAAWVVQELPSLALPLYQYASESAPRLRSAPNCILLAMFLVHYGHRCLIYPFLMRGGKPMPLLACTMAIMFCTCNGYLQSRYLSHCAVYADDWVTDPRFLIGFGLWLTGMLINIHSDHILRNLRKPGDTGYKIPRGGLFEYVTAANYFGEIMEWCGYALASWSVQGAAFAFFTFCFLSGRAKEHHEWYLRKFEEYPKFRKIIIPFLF
Experiment: Inhibitory activity against 5-alpha-reductase type 1 in cell culture system using LNCaP cells (androgen-sensitive human prostatic cancer cell line)
Type: cell-based
Method in brief: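 LNCaP cells (express 5aR-1 only) seeded at 2×10⁵ cells/mL/well, grown 24 h in medium with 5% hormone-free FBS. Then exposed to [³H]-testosterone plus test sample (final 0.5% DMSO) for 18 h. Medium extracted with ethyl acetate, [³H]-T and [³H]-DHT separated by TLC. Conversion = DHT radioactivity/(T+DHT). IC50 ([…]) relative to 0.5% DMSO control.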

SMILES	IC50
C#CCOc1ccc2ccc(=O)oc2c1	> 99.9 µM
C=CC(C)(C)Oc1ccc2ccc(=O)oc2c1	1.3 µM
C=CCc1cc2ccc(=O)oc2cc1O	8.41 µM and 8.4 µM
C#CC(C)(C)Oc1ccc2ccc(=O)oc2c1	> 87.6 µM
C=CCOc1ccc2ccc(=O)oc2c1 [7-ALLYLOXYCOUMARIN]	> 98.9 µM
CC(C)(C)NC(=O)[C@H]1CC[C@H]2[C@@H]3CC[C@H]4NC(=O)C=C[C@]4(C)[C@H]3CC[C@]12C [FINASTERIDE]	53.1 µM and 53 µM
O=c1ccc2ccc(O)cc2o1 [UMBELLIFERONE]	> 123 µM

Continued, values first:

IC50	SMILES
> 13.7 µM	C=CCc1c(OCc2ccccc2)ccc2ccc(=O)oc12
50.3 µM	C=CCc1c(OC(C)(C)C=C)ccc2ccc(=O)oc12
0.622 µM and 0.62 µM	C=CCc1c(OC(=O)Nc2ccccc2)ccc2ccc(=O)oc12
> 14.9 µM	C#CC(C)(C)Oc1ccc2ccc(=O)oc2c1CC=C
0.49 µM	C=CCc1c(OC(=O)c2ccccc2)ccc2ccc(=O)oc12
> 81.2 µM	C=CCc1c(OCCO)ccc2ccc(=O)oc12
> 77.4 µM	C=CCc1c(OCC(C)=O)ccc2ccc(=O)oc12
0.819 µM and 0.82 µM	C=CCc1c(OC(C)=O)ccc2ccc(=O)oc12
0.989 µM and 0.99 µM	C=CCc1c(O)ccc2ccc(=O)oc12
> 18.5 µM	C=CCc1c(OC)ccc2ccc(=O)oc12
